Data set [1] in a line: folding enthalpy; higher = less favourable; fluorescence melt of hairpins on a sequencing array, two-state fit. To be noted: sodium 0.088 M. A digest of the protocol: (§1)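 Two-state fits, bootstrapped, provided melting temperature and folding enthalpy from Cy3 fluorescence normalised to pre-quench Cy3 and to control constructs. Library hairpins with annealed Cy3 and quencher oligos were imaged on a sequenced MiSeq flow cell in 50 mM Na-HEPES pH 8.0, 25 mM NaCl, at 2.5 °C intervals up to 60 °C. Four replicates were combined with inverse-variance weighting. A 9.35 °C upward shift was applied to fitted temperatures to match UV melts.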

Data set [2] can be described thus: melting temperature; fluorescence melt of hairpins on a sequencing array, two-state fit, raised by 9.35 °C to match UV melts. To be noted: sodium 0.088 M. A digest of the protocol:
as §1

AAAGGGAAACCTTT (((((....))))): the folding enthalpy in data set [1] was -10 kcal/mol. Further, the Tm in data set [2] was 32.2 °C.
The corresponding values for AACGAGAAATCGTT (((((....))))) are -16.9 kcal/mol and 38.5 °C.
For AAGATGAAAATCTT (((((....))))) the same measures were -8.93 kcal/mol and 28.4 °C.
For AATGGGAAACCATT (((((....))))) the same measures were -14.1 kcal/mol and 37.7 °C.
For ACAGGGAAACCTGT (((((....))))), in data set [1], the folding enthalpy was -18.8 kcal/mol. In data set [2], the Tm amounted to 48.3 °C.
The corresponding values for ACAGTGAAAACTGT (((((....))))) are -19.2 kcal/mol and 45.7 °C.
For ACATCGAAAGATGT (((((....))))) the same measures were -19.6 kcal/mol and 52.6 °C.
The corresponding values for ACCAAGAAATTGGT (((((....))))) are -13.7 kcal/mol and 37.5 °C.
With ACCATGAAAATGGT (((((....))))), the folding enthalpy in data set [1] is -20.3 kcal/mol. In addition, in data set [2], the Tm worked out at 46.6 °C.
The corresponding values for ACCGGGAAACCGGT (((((....))))) are -16.6 kcal/mol and 66.5 °C.
For ACCTTGAAAAAGGT (((((....))))) the same measures were -13.4 kcal/mol and 47.3 °C.
In the case of ACGAGGAAACTCGT (((((....))))), the folding enthalpy in data set [1] was -26 kcal/mol. The Tm in data set [2] came out at 50.3 °C.
The corresponding values for ACGCAGAAATGCGT (((((....))))) are -21.7 kcal/mol and 55.7 °C.
The corresponding values for ACTACGAAAGTAGT (((((....))))) are -18.7 kcal/mol and 50.9 °C.
The corresponding values for ACTCGGAAACGAGT (((((....))))) are -20.8 kcal/mol and 52.3 °C.
Regarding ACTTTGAAAAAAGT (((((....))))), the folding enthalpy in data set [1] was -8.08 kcal/mol. For the same sequence, in data set [2], the Tm was determined as 30.6 °C.
For AGAAACAGAAATGGTTCT ((((.((....)).)))) the same measures were -22.8 kcal/mol and 33.1 °C.
The corresponding values for AGAAACCGAAAGGCTTCT ((((.((....)).)))) are -28.4 kcal/mol and 40.9 °C.
For AGAAGGAAACTTCT (((((....))))) the same measures were -13.6 kcal/mol and 30.7 °C.
As for AGCAGGAAACTGCT (((((....))))), the folding enthalpy in data set [1] is -22.8 kcal/mol. The Tm in data set [2] is 52.7 °C.
For AGCCTGAAAAGGCT (((((....))))) the same measures were -18.2 kcal/mol and 66.1 °C.
Consider AGGAAGAAATTCCT (((((....))))), for which the folding enthalpy in data set [1] was -11.9 kcal/mol. Further, the Tm in data set [2] amounted to 28.9 °C.
The corresponding values for ATAGGGAAACCTAT (((((....))))) are -11.2 kcal/mol and 32.4 °C.
For ATAGTGAAAACTAT (((((....))))) the same measures were -12.8 kcal/mol and 30.4 °C.
The corresponding values for ATATCGAAAGATAT (((((....))))) are -15.8 kcal/mol and 42.2 °C.
As for ATATGGAAACATAT (((((....))))), the folding enthalpy in data set [1] was -11.4 kcal/mol. The Tm in data set [2] was 27.6 °C.
Turning to ATCCCGAAAGGGAT (((((....))))), in data set [1], the folding enthalpy was -29.1 kcal/mol. In data set [2], the Tm was 60.9 °C.
For ATCTGGAAACAGAT (((((....))))) the same measures were -18.3 kcal/mol and 39.1 °C.
For ATCTTGAAAAAGAT (((((....))))) the same measures were -9.95 kcal/mol and 32.9 °C.
For ATGCGGAAACGCAT (((((....))))) the same measures were -17.1 kcal/mol and 57.7 °C.
ATGTAGAAATACAT (((((....))))): the folding enthalpy in data set [1] is -7.12 kcal/mol. Also, the Tm in data set [2] was 28.2 °C.
For ATTCGGAAACGAAT (((((....))))) the same measures were -18.4 kcal/mol and 44.8 °C.
For ATTCTGAAAAGAAT (((((....))))) the same measures were -12.6 kcal/mol and 32.2 °C.
For ATTGCGAAAGCAAT (((((....))))) the same measures were -17.5 kcal/mol and 57.6 °C.
Consider ATTGTGAAAACAAT (((((....))))), for which the folding enthalpy in data set [1] is -14.9 kcal/mol. Also, in data set [2], the Tm is 39 °C.
For ATTTCGAAAGAAAT (((((....))))) the same measures were -16 kcal/mol and 42.1 °C.
For CAACAGAAATGTTG (((((....))))) the same measures were -22.1 kcal/mol and 40.8 °C.
The corresponding values for CAACCAGAAATGGTTG ((((((....)))))) are -29.4 kcal/mol and 53.1 °C.
On to CAACTGAAAAGTTG (((((....))))), for which the folding enthalpy in data set [1] is -22.1 kcal/mol. Besides, in data set [2], the Tm stood at 46.2 °C.
For the sequence CAAGAGAAATCTTG (((((....))))), the folding enthalpy in data set [1] is -10.5 kcal/mol. For the same sequence, the Tm in data set [2] was determined as 31.7 °C.
The corresponding values for CAATCAGAAATGGTTG (((.((....)).))) are -13.9 kcal/mol and 29.3 °C.
For CAATCGAAAGATTG (((((....))))) the same measures were -22.6 kcal/mol and 51.3 °C.
For CACAAGAAATTGTG (((((....))))) the same measures were -21.7 kcal/mol and 37.6 °C.
CAGGTGAAAACCTG (((((....))))): the folding enthalpy in data set [1] was -24.5 kcal/mol. Besides, the Tm in data set [2] worked out at 53 °C.
For CATCCGAAAGGATG (((((....))))) the same measures were -25.8 kcal/mol and 63.1 °C.
For CATGAGAAATCATG (((((....))))) the same measures were -13.9 kcal/mol and 43.9 °C.
The corresponding values for CCCAAGAAATTGGG (((((....))))) are -17.3 kcal/mol and 45.3 °C.
Regarding CCCGAGAAATCGGG (((((....))))), the folding enthalpy in data set [1] was -19.6 kcal/mol. Moreover, the Tm in data set [2] is 54.2 °C.
For CCGTTGAAAAACGG (((((....))))) the same measures were -19.9 kcal/mol and 54.3 °C.
For CCTAGGAAACTAGG (((((....))))) the same measures were -25.4 kcal/mol and 41.2 °C.
Turning to CCTCAGAAATGAGG (((((....))))), the folding enthalpy in data set [1] is -19.7 kcal/mol. In addition, in data set [2], the Tm is 45.2 °C.
The corresponding values for CCTTAGAAATAAGG (((((....))))) are -10.5 kcal/mol and 28.6 °C.
Consider CCTTCGAAAGAAGG (((((....))))), for which the folding enthalpy in data set [1] is -20.7 kcal/mol. The Tm in data set [2] was 55.2 °C.
For CCTTTGAAAAAAGG (((((....))))) the same measures were -12.2 kcal/mol and 39.7 °C.
CGAACGAAAGTTCG (((((....))))): in data set [1], the folding enthalpy is -29.2 kcal/mol. In addition, the Tm in data set [2] was 68.7 °C.
Consider CGAACGGAAACGTCGTCG ((((((....)))..))), for which the folding enthalpy in data set [1] is -18.3 kcal/mol. Besides, in data set [2], the Tm came out at 47.1 °C.
The corresponding values for CGAACGGAAACGTGGTCG ((((((....)))..))) are -12.7 kcal/mol and 32.7 °C.
The corresponding values for CGAACGGAAACGTTATCG ((((((....)))..))) are -14.6 kcal/mol and 28.8 °C.
The corresponding values for CGAAGCCGGAAACGGTCG (((..(((....)))))) are -12.6 kcal/mol and 37.8 °C.
Turning to CGAAGCGGAAACGCATCG (((.(((....))).))), the folding enthalpy in data set [1] is -27.5 kcal/mol. Moreover, the Tm in data set [2] stood at 51.5 °C.
With CGAAGCGGAAACGCCTCG (((.(((....))).))), the folding enthalpy in data set [1] was -23.8 kcal/mol. Also, the Tm in data set [2] was found to be 47.3 °C.
The corresponding values for CGAATCGGAAACGAGTCG (((.(((....))).))) are -40.2 kcal/mol and 51.3 °C.
The corresponding values for CGAATGAAAATTCG (((((....))))) are -22.5 kcal/mol and 48.1 °C.
For the sequence CGACCCGGAAACGGTCG (((.(((....)))))), the folding enthalpy in data set [1] is -30.1 kcal/mol. Also, the Tm in data set [2] was 52.5 °C.
The corresponding values for CGACCCGGAAACGGTTCG (((.(((....))).))) are -39.8 kcal/mol and 48.6 °C.
The corresponding values for CGACCGGAAACGGCCTCG ((((((....)))..))) are -11.9 kcal/mol and 30.2 °C.
Regarding CGACCGGAAACGGGCTCG ((((((....)))..))), the folding enthalpy in data set [1] was -12.1 kcal/mol. In addition, the Tm in data set [2] worked out at 35.8 °C.
The corresponding values for CGACCGGAAACGGTTTCG ((((((....)))..))) are -10.3 kcal/mol and 33.5 °C.
For CGACGCCGGAAACGGTCG (((..(((....)))))) the same measures were -18.3 kcal/mol and 44.3 °C.
With CGACGCGGAAACGCATCG (((.(((....))).))), the folding enthalpy in data set [1] is -28 kcal/mol. In data set [2], the Tm turned out to be 49.1 °C.
For CGACGCGGAAACGCTCG (((.(((....)))))) the same measures were -21.8 kcal/mol and 49.3 °C.
In the case of CGACGTCGGAAACGATCG (((..(((....)))))), in data set [1], the folding enthalpy was -11.2 kcal/mol. The Tm in data set [2] amounted to 37 °C.
For CGACTCGGAAACGACTCG (((.(((....))).))) the same measures were -30.6 kcal/mol and 34.2 °C.
CGAGAGAAATCTCG (((((....))))): the folding enthalpy in data set [1] was -23.9 kcal/mol. In data set [2], the Tm worked out at 47.5 °C.
For CGAGCCGGAAACGGATCG (((.(((....))).))) the same measures were -41.2 kcal/mol and 61.7 °C.
For CGAGCGGAAACGCCATCG ((((((....)))..))) the same measures were -12.5 kcal/mol and 31.9 °C.
As for CGAGCGGAAACGCGTCG ((((((....))).))), the folding enthalpy in data set [1] was -13.2 kcal/mol. In addition, the Tm in data set [2] stood at 53.6 °C.

Source of the values: the array DNA melting data of Ke et al. (doi:10.1101/2024.01.08.574731).
